Source: ChEMBL document CHEMBL1131624, “Inhibitors of acyl-CoA:cholesterol O-acyltransferase. 2. Identification and structure-activity relationships of a novel series of N-alkyl-N-(heteroaryl-substituted benzyl)-N'-arylureas” (J Med Chem, 1998)
Active and inactive are the calls of the source. No cut-off for these calls is given here.

Tests used:
[1] = molecular target: T1, Sterol O-acyltransferase, Soat (Rattus norvegicus) (UniProt Q7TQM4+O70536); test: Effective dose to reduce plasma total cholesterol level by 50% of the control value in cholesterol fed rats; format: functional
Method in brief: (§1)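 Cholesterol-fed rats given compound orally as a dietary admixture in a cholesterol-enriched diet. Plasma total cholesterol compared with control and reported as percent reduction at the dose, or as ED50, the dose reducing plasma total cholesterol by 50% of the control value.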

O-acyltransferase = O-acyltransferase (Oryctolagus cuniculus, UniProt G1SFD9); test: In vitro inhibitory activity against Acyl coenzyme A:cholesterol acyltransferase (ACAT) in rabbit intestinal microsomes; design: species or system Intestine
Method in brief: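 Enzyme source was mucosal microsomes from small intestine of cholesterol-fed rabbits, incubated with [1-¹⁴C]oleoyl-CoA (Heider method, minor modifications).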

Rattus norvegicus [2] = test: Compound was evaluated for percent reduction in total cholesterol level at >0.32 mg/kg; format: functional; method in brief: as §1
Rattus norvegicus [3] = test: Compound was evaluated for percent reduction in total cholesterol level at >0.32 mg/kg; Inactive; format: functional, organism-based; method in brief: as §1
Rattus norvegicus [4] = organism: Rattus norvegicus; test: Effective dose to reduce plasma total cholesterol level by 50% of the control in cholesterol fed rats; format: functional; method in brief: as §1
[5] = molecular target: T1, Sterol O-acyltransferase, Soat (Rattus norvegicus); test: Percentage reduction in total cholesterol level at <1 mg/kg; format: functional, organism-based; method in brief: as §1
Rattus norvegicus [6] = test: Effective dose to reduce plasma total cholesterol level by 50% of the control in cholesterol fed rats when administered by gavage in PEG400 as a vehicle; format: functional; settings: po
Method in brief: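 Rats on a cholesterol diet were dosed orally by gavage with compound in PEG400 vehicle. Plasma total cholesterol measured. ED50 is the dose reducing it by 50% of the control value.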

Mus musculus = organism: Mus musculus; test: Compound tested for inhibitory activity of foam cell formation in mouse peritoneal macrophages; format: functional
Method in brief: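 Mouse peritoneal macrophages from nonstimulated mice, lavaged with PBS, plated 2 × 10⁶ cells/mL, adhered 2 h, then 18 h in 10% FBS-DMEM. Incubated 4 h at 37 °C with 0.2 mmol/L [1-¹⁴C]oleate–BSA, 30 µg/mL acetylated human LDL and compound (0.1% DMSO). Lipids extracted, TLC-separated, and cholesteryl [¹⁴C]oleate counted. Cell protein also measured. IC50 in nM.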

Rattus norvegicus [7] = test: Compound was evaluated for percent reduction in total cholesterol level at >0.1 mg/kg; Inactive; format: functional, organism-based; method in brief: as §1
Rattus norvegicus [8] = test: Compound was evaluated for percent reduction in total cholesterol level at >1 mg/kg; inactive; format: functional, organism-based; method in brief: as §1

Chain of O-acyltransferase (G1SFD9 1-524): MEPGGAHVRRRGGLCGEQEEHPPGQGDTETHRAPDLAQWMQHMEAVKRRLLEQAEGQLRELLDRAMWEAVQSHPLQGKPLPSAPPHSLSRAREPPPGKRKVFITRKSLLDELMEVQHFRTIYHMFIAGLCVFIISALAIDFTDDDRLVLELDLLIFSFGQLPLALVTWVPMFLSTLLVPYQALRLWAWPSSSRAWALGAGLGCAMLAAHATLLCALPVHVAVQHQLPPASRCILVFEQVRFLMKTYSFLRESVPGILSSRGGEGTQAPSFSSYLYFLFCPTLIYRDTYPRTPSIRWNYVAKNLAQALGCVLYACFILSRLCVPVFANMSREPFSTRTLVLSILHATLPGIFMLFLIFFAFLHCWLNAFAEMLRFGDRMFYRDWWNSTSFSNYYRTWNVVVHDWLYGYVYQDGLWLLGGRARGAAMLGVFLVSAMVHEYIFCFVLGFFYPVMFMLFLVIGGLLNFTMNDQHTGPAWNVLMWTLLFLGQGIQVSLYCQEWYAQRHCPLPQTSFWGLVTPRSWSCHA

| SMILES | ED50 [1] [mg/kg] | IC50 (O-acyltransferase) [nM] | also measured |
| --- | --- | --- | --- |
| Cc1cc(C)c(NC(=O)N(Cc2ccc(-c3nnc(C)o3)cc2)C2CCCCCC2)c(C)c1 | > 0.32 | 27 | Reduction (Rattus norvegicus [2]): 37% |
| Cc1cc(C)c(NC(=O)N(Cc2ccc(-c3ccn(C)n3)cc2)C2CCCCCC2)c(C)c1 | < 1 | 44 | Reduction (Rattus norvegicus [3]): inactive; ED50 (Rattus norvegicus [4]): > 0.32 mg/kg; Reduction [5]: 88% |
| Cc1cc(C)c(NC(=O)N(Cc2ccc(-c3ccccc3)cc2)C2CCCCCC2)c(C)c1 |  | 24 | ED50 (Rattus norvegicus [4]): 0.29 mg/kg |
| CSc1cc(C)nc(SC)c1NC(=O)N(Cc1ccccc1)Cc1ccc(-c2ccn(C)n2)cc1 | > 0.32 | 29 | Reduction (Rattus norvegicus [7]): inactive |
| Cc1cc(C)c(NC(=O)N(Cc2c[nH]c(-c3ccccc3)n2)C2CCCCCC2)c(C)c1 | > 1 | 750 | Reduction (Rattus norvegicus [8]): inactive |

Second part, led by results:

| ED50 [1] [mg/kg] | IC50 (O-acyltransferase) [nM] | SMILES | also measured |
| --- | --- | --- | --- |
| 0.062 | 22 | O=C(Nc1c(F)cc(F)cc1F)N(Cc1cccc(-c2cc[nH]n2)c1)C1CCCCCC1 | ED50 (Rattus norvegicus [6]): 0.79 mg/kg; IC50 (Mus musculus): 580 nM |
| > 0.32 | 260 | CSc1cc(C)nc(SC)c1NC(=O)N(Cc1cccc(-c2cc[nH]n2)c1)C1CCCCCC1 | Reduction (Rattus norvegicus [2]): 24% |
